# Experimental data as given in ChEMBL document CHEMBL3120066, “Discovery of a novel class of potent HCV NS4B inhibitors: SAR studies on piperazinone derivatives” (J Med Chem, 2014).
# Activity calls are given as the source filed them. No cut-off for these calls is given here.
# Experiments:
# [1] = Solubility of the compound at pH 4; assay type: physicochemical; settings: buffer
# [2] = Half life in human liver microsomes; assay type: ADME
# Hepatitis C virus [3] = assay: Antiviral activity against HCV2 assessed as inhibition of viral replication; assay type: functional, organism-based; settings: Hepacivirus hominis; type 2
# Cytochrome P450 3A4 = Cytochrome P450 3A4 (Homo sapiens, UniProt P08684); assay: Inhibition of CYP3A4 (unknown origin) up to 10 uM; assay type: ADME
# Cytochrome P450 2D6 = Cytochrome P450 2D6 (Homo sapiens, UniProt P10635); assay: Inhibition of CYP2D6 (unknown origin) up to 10 uM; assay type: ADME
# [4] = Solubility of the compound at pH 7.4; assay type: physicochemical; settings: buffer
# Hepatitis C virus [5] = assay: Antiviral activity against HCV1a infected in clone A and ET-lunet cells assessed as inhibition of viral replication after 4 days by RT-PCR analysis; assay type: functional, organism-based, Hepacivirus hominis; settings: subtype 1a, 96 h
# Summary of the method: (§1)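 Run in HCV genotype 1a and 1b replicon cells; each reported value is the mean of n = 2 independent determinations.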
# Hepatitis C virus [6] = assay: Antiviral activity against HCV1b infected in clone A and ET-lunet cells assessed as inhibition of viral replication after 4 days by RT-PCR analysis; assay type: functional, organism-based, Hepacivirus hominis; settings: genotype 1b, 96 h; summary of the method: as §1
# Cytochrome P450 1A2 = target: T1, Cytochrome P450 1A2 (Homo sapiens, UniProt P05177); assay: Inhibition of CYP1A2 (unknown origin) up to 10 uM; assay type: ADME
# T1 sequence (P05177 whole entry): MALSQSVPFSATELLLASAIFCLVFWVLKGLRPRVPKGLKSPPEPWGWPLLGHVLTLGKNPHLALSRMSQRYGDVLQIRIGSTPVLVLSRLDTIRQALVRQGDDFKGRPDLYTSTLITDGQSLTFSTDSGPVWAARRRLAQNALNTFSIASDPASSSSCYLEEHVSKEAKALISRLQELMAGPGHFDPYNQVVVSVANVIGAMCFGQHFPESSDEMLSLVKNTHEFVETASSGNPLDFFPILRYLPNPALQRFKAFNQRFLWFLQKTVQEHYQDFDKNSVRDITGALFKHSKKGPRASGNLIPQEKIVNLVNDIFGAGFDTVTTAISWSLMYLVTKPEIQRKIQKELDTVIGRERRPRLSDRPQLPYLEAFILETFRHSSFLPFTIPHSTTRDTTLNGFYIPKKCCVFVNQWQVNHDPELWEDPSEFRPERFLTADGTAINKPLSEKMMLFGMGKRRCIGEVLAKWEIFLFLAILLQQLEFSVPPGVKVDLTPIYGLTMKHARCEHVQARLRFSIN
# Cytochrome P450 2C9 = Cytochrome P450 2C9 (Homo sapiens, UniProt P11712); assay: Inhibition of CYP2C9 (unknown origin) up to 10 uM; assay type: ADME
# [7] = Cytotoxicity against human HepG2 cells after 8 days by MTS assay; assay type: cell-based
# [8] = Cytotoxicity against human BxPC3 cells after 8 days by MTS assay; assay type: cell-based, BXPC-3
# [9] = Cytotoxicity against human CEM cells after 8 days by MTS assay; assay type: cell-based; settings: CEM cells (CCRF-CEM)
# [10] = Cytotoxicity against human HuH7 cells after 8 days by MTS assay; assay type: cell-based, Huh-7
# Hepatitis C virus [11] = assay: Antiviral activity against HCV1a infected in clone A and ET-lunet cells assessed as inhibition of viral replication up to 20 uM after 4 days by RT-PCR analysis; assay type: functional, organism-based; settings: Hepacivirus hominis, subtype 1a
# Hepatitis C virus [12] = assay: Antiviral activity against HCV1b infected in clone A and ET-lunet cells assessed as inhibition of viral replication up to 20 uM after 4 days by RT-PCR analysis; assay type: functional, organism-based; settings: Hepacivirus hominis, genotype 1b
# Chain of Cytochrome P450 2D6 (P10635 whole entry): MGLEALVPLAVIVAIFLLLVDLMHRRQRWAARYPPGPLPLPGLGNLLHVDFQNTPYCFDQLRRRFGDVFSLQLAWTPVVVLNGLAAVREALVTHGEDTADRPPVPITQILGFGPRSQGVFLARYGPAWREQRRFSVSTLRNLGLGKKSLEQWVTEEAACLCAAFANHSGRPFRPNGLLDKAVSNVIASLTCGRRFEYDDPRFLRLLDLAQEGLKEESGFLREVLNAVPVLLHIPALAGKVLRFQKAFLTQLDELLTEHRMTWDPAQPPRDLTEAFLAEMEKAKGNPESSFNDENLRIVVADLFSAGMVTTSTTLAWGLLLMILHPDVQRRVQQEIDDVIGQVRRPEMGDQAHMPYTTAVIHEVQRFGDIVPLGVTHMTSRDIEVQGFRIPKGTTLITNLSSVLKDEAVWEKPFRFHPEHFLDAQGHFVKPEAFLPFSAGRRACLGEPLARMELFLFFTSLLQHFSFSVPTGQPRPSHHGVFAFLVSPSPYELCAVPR
# Chain of Cytochrome P450 3A4 (P08684 whole entry): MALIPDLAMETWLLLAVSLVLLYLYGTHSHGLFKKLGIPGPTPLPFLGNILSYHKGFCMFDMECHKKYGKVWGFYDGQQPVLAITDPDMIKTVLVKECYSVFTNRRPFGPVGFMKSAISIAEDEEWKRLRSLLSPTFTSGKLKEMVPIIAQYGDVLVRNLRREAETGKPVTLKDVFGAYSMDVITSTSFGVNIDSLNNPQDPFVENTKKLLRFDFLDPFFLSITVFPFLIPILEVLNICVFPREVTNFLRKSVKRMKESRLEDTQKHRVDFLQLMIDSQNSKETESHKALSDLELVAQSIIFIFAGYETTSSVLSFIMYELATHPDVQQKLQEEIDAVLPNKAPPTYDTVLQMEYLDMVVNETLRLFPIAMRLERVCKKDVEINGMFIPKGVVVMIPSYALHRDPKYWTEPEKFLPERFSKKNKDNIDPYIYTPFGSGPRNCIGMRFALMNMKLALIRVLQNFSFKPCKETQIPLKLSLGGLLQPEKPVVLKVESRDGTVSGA
# Chain of Cytochrome P450 2C9 (P11712 whole entry): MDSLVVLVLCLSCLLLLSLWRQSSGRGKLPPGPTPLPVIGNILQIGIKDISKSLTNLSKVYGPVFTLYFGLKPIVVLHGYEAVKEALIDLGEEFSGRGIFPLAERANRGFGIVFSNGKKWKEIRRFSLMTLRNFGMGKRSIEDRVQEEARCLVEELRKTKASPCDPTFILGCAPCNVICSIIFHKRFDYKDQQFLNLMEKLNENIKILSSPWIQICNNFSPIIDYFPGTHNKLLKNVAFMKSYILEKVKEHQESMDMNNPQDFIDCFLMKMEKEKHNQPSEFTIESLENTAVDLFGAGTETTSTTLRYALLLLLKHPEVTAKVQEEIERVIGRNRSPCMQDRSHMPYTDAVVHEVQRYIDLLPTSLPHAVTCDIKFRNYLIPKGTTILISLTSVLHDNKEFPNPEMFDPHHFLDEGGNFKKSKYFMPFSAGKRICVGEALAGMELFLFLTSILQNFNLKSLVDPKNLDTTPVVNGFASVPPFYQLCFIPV
solubility [1],half-life [2],inhibition (INH) (Cytochrome P450 3A4),inhibition (INH) (Cytochrome P450 2D6),solubility [4],EC90 (Hepatitis C virus [5]),EC90 (Hepatitis C virus [6]),inhibition (INH) (Cytochrome P450 1A2),inhibition (INH) (Cytochrome P450 2C9),Structure (SMILES),inhibition (Hepatitis C virus [3]),CC50 at 192 h [7],CC50 at 192 h [8],CC50 at 192 h [9],CC50 at 192 h [10],inhibition (Hepatitis C virus [11]),inhibition (Hepatitis C virus [12])
0.2 µg/mL,120 min,Not Active,Not Active,0.2 µg/mL,22 nM,6 nM,Not Active,Not Active,CC(C)C[C@H]1C(=O)N[C@@H](c2cccs2)CN1C(=O)c1cc(-c2ccc(F)cc2)on1,inactive,,,,,,
147 µg/mL,40 min,Not Active,Not Active,151 µg/mL,16 nM,70 nM,Not Active,Not Active,CC(C)C[C@H]1C(=O)N[C@@H](c2cnco2)CN1C(=O)c1cc(-c2ccc(F)cc2)on1,inactive,,,,,,
,,,,,1000 nM,800 nM,,,CC(C)C[C@H]1CN(C(=O)[C@@H]2C[C@H]2c2ccccc2)[C@@H](CC(C)C)C(=O)N1,,40 µM,40 µM,40 µM,40 µM,,
,,,,,> 10000 nM,> 10000 nM,,,CC(C)C[C@H]1CN(C(=O)[C@H]2C[C@@H]2c2ccccc2)[C@@H](CC(C)C)C(=O)N1,,,,,,inactive,inactive
